This passage reports Relative potency results from ChEMBL document CHEMBL1125421, “Cholesterol lowering bile acid binding agents: novel lipophilic polyamines” (1992).

Holding throughout (type): functional
The subject of assay [1] is Coturnix coturnix. Briefly: Effect on serum VLDL+LDL cholesterol (relative to cholestipol hydrochloride) at a doses of 25,50 mg/kg BW per day. An outline of the steps:
(§1)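 Cholesterol-fed Japanese quail given compound mixed in diet for 2 weeks; controls diet alone (n = 17-20), positive controls colestipol hydrochloride 1000 mg/kg per day (n = 8-10), treated groups 10 birds. Jugular bleed; VLDL+LDL precipitated from serum with PEG-8000 in 0.2 M glycine pH 9, centrifuged 2000g 45 min 4 °C. Log-transformed cholesterol gives T/C; relative potency from doses giving T/C=0.5 using common slope -0.79.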

For assay [2], the system named is Coturnix coturnix. Nature of the assay: Effect on serum VLDL+LDL cholesterol (relative to cholestipol hydrochloride) at a dose of 150 mg/kg BW per day. An outline of the steps: as §1
The subject of assay [3] is Coturnix coturnix. Nature of the assay: Effect on serum VLDL+LDL cholesterol (relative to cholestipol hydrochloride) at a dose of 100 mg/kg BW per day. An outline of the steps: as §1
Assay [4] concerns Coturnix coturnix. Briefly: Effect on serum VLDL+LDL cholesterol (relative to cholestipol hydrochloride) at a dose of 50 mg/kg BW per day. An outline of the steps: as §1
The subject of assay [5] is Coturnix coturnix. Briefly: Effect on serum VLDL+LDL cholesterol (relative to cholestipol hydrochloride) at a doses of 10, 25, 50, 100, 150 mg/kg BW per day. An outline of the steps: as §1
In assay [6] the test system is Coturnix coturnix. Briefly: Effect on serum VLDL+LDL cholesterol (relative to cholestipol hydrochloride) at a doses of 100, 150, 300 mg/kg BW per day. An outline of the steps: as §1
For assay [7], the system named is Coturnix coturnix. Nature of the assay: Effect on serum VLDL+LDL cholesterol (relative to cholestipol hydrochloride) at a doses of 25,50, 100 mg/kg BW per day. An outline of the steps: as §1
Assay [8] concerns Coturnix coturnix. Nature of the assay: Effect on serum VLDL+LDL cholesterol (relative to cholestipol hydrochloride) at a dose of 100, 300 mg/kg BW per day. An outline of the steps:
as §1

In assay [9] the test system is Coturnix coturnix. Nature of the assay: Effect on serum VLDL+LDL cholesterol (relative to cholestipol hydrochloride) at a dose 100 of mg/kg BW per day. An outline of the steps:
as §1

Assay [10] has as its system Coturnix coturnix. Nature of the assay: Effect on serum VLDL+LDL cholesterol (relative to cholestipol hydrochloride) at a doses of 50, 150 mg/kg BW per day. An outline of the steps: as §1
Assay [11] has as its system Coturnix coturnix. Nature of the assay: Effect on serum VLDL+LDL cholesterol (relative to cholestipol hydrochloride) at a doses of 25, 50, 100 mg/kg BW per day. An outline of the steps:
as §1

`C1CCCCCC(NCCN(CCNC2CCCCCCCCCCC2)CCNC2CCC3(CC2)OCCO3)CCCCC1` had a Relative potency in the assay on Coturnix coturnix [1] of 19. In turn, `C1CCC(NCCN(CCNC2CCCCC2)CCNC2CCCCC2)CC1` had a Relative potency with Coturnix coturnix [2] of 3. Molecule `NCCN(CCN)CCNCc1ccc(-c2ccccc2)cc1` gave a Relative potency in the assay with Coturnix coturnix [3] of 2. On to `CN(CCN(CC[N+](C)(C)C)CC[N+](C)(C)C)C1CCCCCCCCCCC1.[I-].[I-]`, for which, in the assay on Coturnix coturnix [2], the Relative potency amounted to 2. As for `COC(=O)CCN(CCN(CCN(CCC(=O)OC)C1CCCCCCCCCCC1)CCN(CCC(=O)OC)C1CCCCCCCCCCC1)C1CCCCCCCCCCC1`, the Relative potency in the assay on Coturnix coturnix [4] is 4.

As for `NCCN(CCNC1CCCCCCCCCCC1)CCNC1CCCCCCCCCCC1`, in the assay with Coturnix coturnix [5], the Relative potency is reported as 13. `NCCCOCCN(CCOCCCN)CCOC1CCCCCCCCCCC1` registered a Relative potency with Coturnix coturnix [2] of 2. On to `CN(C)CCN(CCN(C)C1CCCCCCCCCCC1)CCN(C)C1CCCCCCCCCCC1`, for which the Relative potency in the assay on Coturnix coturnix [4] was 24. On to `Cl.Cl.Cl.c1ccc(CNCCN(CCNC2CCCCCCCCCCC2)CCNC2CCCCCCCCCCC2)cc1`, for which the Relative potency in the assay with Coturnix coturnix [4] is given as 29. `NCCN(CCN)CCNC1CCCCCCCCCCCCCCC1` displayed a Relative potency in the assay with Coturnix coturnix [4] of 10. Molecule `c1ccc(CNCCN(CCNC2C3CC4CC(C3)CC2C4)CCNC2C3CC4CC(C3)CC2C4)cc1` (centres undefined) showed a Relative potency with Coturnix coturnix [4] of 13. The molecule `NCCN(CCNC1CCCCCCCCCCCCCC1)CCNC1CCCCCCCCCCCCCC1` registered a Relative potency in the assay on Coturnix coturnix [2] of 7. Turning to `NCCNC(=O)CCNCCN(CCNCCC(=O)NCCN)CCNC1CCCCCCCCCCC1`, the Relative potency with Coturnix coturnix [3] was determined as 5. Regarding `NCCN(CCN)CCNC1CCCCCCCCCCCCCC1`, in the assay on Coturnix coturnix [6], the Relative potency came to 7. `O=C(NCCN(CCNC1CCCCCCCCCCC1)CCNC1CCCCCCCCCCC1)c1ccccc1` had a Relative potency with Coturnix coturnix [4] of 11. With `N#CCCNCCN(CCNCCC#N)CCNC1CCCCCCCCCCC1`, in the assay on Coturnix coturnix [2], the Relative potency was 2.

Consider `C1CCCCCC(NCCN(CCNC2CCCCCCCCCCC2)CCNC2CCCCCCCCCCC2)CCCCC1`, for which the Relative potency in the assay on Coturnix coturnix [7] was 6. `NCCN(CCN)CCNC1CCCCCCCCCCC1`: the Relative potency with Coturnix coturnix [8] was 5. Molecule `CCCCCCCCCCCCCCCCNCCN(CCN)CCN` showed a Relative potency in the assay on Coturnix coturnix [9] of 6. `COC(=O)CCNCCN(CCNCCC(=O)OC)CCNC1CCCCCCCCCCC1`: in the assay on Coturnix coturnix [10], the Relative potency was 7. With `C1CCCCCC(NCCN(CCNC2CCCCCCCCCCC2)CCNC2CCCCC2)CCCCC1`, the Relative potency with Coturnix coturnix [4] is given as 21. `CCN(CC)CCN(CCN(CC)CC)CCN(CC)C1CCCCCCCCCCC1.Cl.Cl.Cl` came in with a Relative potency in the assay on Coturnix coturnix [3] of 8. In turn, `c1ccc(CNCCN(CCNC2CCCCCCCCCCC2)CCNC2CCCCCCCCCCC2)cc1` had a Relative potency in the assay on Coturnix coturnix [1] of 18. Turning to `Cl.Cl.Cl.NCCN(CCNC1CCCCCCCCCCC1)CCNC1CCCCCCCCCCC1`, the Relative potency in the assay with Coturnix coturnix [4] is given as 13. `Cl.Cl.Cl.Cl.NCCN(CCNC1CCCCCCCCCCC1)CCNC1CCCCCCCCCCC1` yielded a Relative potency in the assay on Coturnix coturnix [4] of 12. With `NCCCNCCN(CCNCCCN)CCNC1CCCCCCCCCCC1`, in the assay on Coturnix coturnix [2], the Relative potency was determined as 4.

As to `NCCN(CCNC(=O)c1ccccc1)CCNC(=O)c1ccccc1`, the Relative potency with Coturnix coturnix [11] came out at 5. `N#CCCNCCN(CCNC1CCCCCCCCCCC1)CCNC1CCCCCCCCCCC1` had a Relative potency in the assay on Coturnix coturnix [4] of 21. In the assay on Coturnix coturnix [2], `CN(CCN(CCN(C)C1CCCCC1)CCN(C)C1CCCCC1)C1CCCCC1` displayed a Relative potency of 5.
